Measured values taken from ChEMBL document CHEMBL1148398, “Design, synthesis, and biological evaluation of thio-containing compounds with serum HDL-cholesterol-elevating properties” (2004).

What was measured:
[1] = tested on: Rattus norvegicus; test: Effect of compound on relative liver weight in 7th group of normal chow-fed male rats after a dose of 100 mg/kg/day; format: functional
In short: (§1)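 Chow-fed male Sprague–Dawley CD rats, 60–80 g, dosed by oral gavage once daily for 4 days in 1.3% Tween 80/0.25% CMC. Fasted overnight and sacrificed 24 h after the last dose. Liver weight expressed as % of body weight at termination. Six per group, mean ± SEM.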

[2] = tested on: Cricetinae gen. sp.; test: Effect of compound on very low-density lipoprotein cholesterol levels in 3rd group of cholesterol-fed male hamsters at 30 mg/kg/day after 14 days of treatment; conditions: Mesocricetus auratus
[3] = tested on: Rattus norvegicus; test: Effect of compound on liver weight in 3rd group of normal chow-fed male rats after a dose of 5 mg/kg/day; format: functional
In short: (§2)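 Male Sprague–Dawley CD rats, 60–80 g, on chow with a reverse 12 h light/dark cycle. Given one oral gavage dose daily for 4 days, suspended in 1.3% Tween 80/0.25% CMC. Fasted overnight and sacrificed 24 h after the last dose for blood and liver. Serum liver enzymes read on a clinical analyzer. Six per group, mean ± SEM.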

[4] = tested on: Rattus norvegicus; test: Effect of compound on serum apolipoprotein A1 concentration in chow-fed male rats at a dose of 10 mg/kg/day; format: functional, organism-based
In short: (§3)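 Separate dose-response study in male Sprague–Dawley CD rats, 60–80 g, on chow. Oral gavage once daily for 4 days in 1.3% Tween 80 / 0.25% CMC; fasted overnight, bled 24 h after last dose. Apo-A1 by ELISA with rabbit anti-rat primary, alkaline phosphatase-conjugated anti-rabbit IgG and p-nitrophenyl phosphate substrate. HDL-C by FPLC fractionation. Mean ± SEM, six per group.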

[5] = tested on: Mesocricetus auratus; test: Effect of compound on gain in body weight in 3rd group of cholesterol-fed male hamsters at 30 mg/kg/day after 14 days of treatment
[6] = tested on: Rattus norvegicus; test: Effect of compound on relative liver weight in 4th group of normal chow-fed male rats after a dose of 10 mg/kg/day; format: functional; in short: as §1
[7] = tested on: Rattus norvegicus; test: Effect of compound on triglyceride levels in 5th group of normal chow-fed male rats after a dose of 20 mg/kg/day; format: functional, organism-based
In short: (§4)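 Male Sprague–Dawley CD rats (60–80 g) on Purina 5001 chow with a reverse 12 h light/dark cycle. Dosed once daily by oral gavage for 4 days, suspended in 1.3% Tween 80 / 0.25% CMC. Fasted overnight and bled 24 h after the last dose. Serum TC and glycerol-blanked TG measured enzymatically; VLDL-C by FPLC fractionation with cholesterol assay. n=6, mean ± SEM.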

[8] = tested on: Rattus norvegicus; test: Effect of compound on alkaline phosphatase (ALKP) levels in 5th group of normal chow-fed male rats after a dose of 20 mg/kg/day; format: functional, organism-based
In short: (§5)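 Male Sprague–Dawley CD rats (60–80 g) on standard chow under a reversed 12 h light/dark cycle. Compound was suspended in 1.3% Tween 80/0.25% CMC and given as a single daily oral gavage dose for 4 days. Rats were fasted overnight and killed 24 h after the last dose. Serum ALT, AST, ALKP and LDH were read on a clinical analyzer. Weight gain was start versus end weight. Mean ± SEM, n = 6.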

[9] = tested on: Rattus norvegicus; test: Effect of compound on lactic dehydrogenase (LDH) levels in 1st group of normal chow-fed male rats after a dose of 1 mg/kg/day; format: functional, organism-based; in short: as §5
[10] = tested on: Rattus norvegicus; test: Effect of compound on lactic dehydrogenase (LDH) levels in 6th group of normal chow-fed male rats after a dose of 50 mg/kg/day; format: functional, organism-based; in short: as §2
[11] = tested on: Rattus norvegicus; test: Effect of compound on gain in body weight in 3rd group of normal chow-fed male rats after a dose of 5 mg/kg/day; format: functional; in short: as §5
[12] = tested on: Rattus norvegicus; test: Percent change in high-density lipoprotein cholesterol in hypercholesterolemic rats dosed at 100 mg/kg/day for 8 days; format: functional
[13] = tested on: Rattus norvegicus; test: Effect of compound on aspartate aminotransferase (AST) levels in 1st group of normal chow-fed male rats after a dose of 1 mg/kg/day; format: functional, organism-based; in short: as §5
[14] = tested on: Cricetinae gen. sp.; test: Percent change in low-density lipoprotein cholesterol following oral administration of compound in hypercholesterolemic hamsters at 100 mg/kg/day for 14 days; format: functional
In short: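 Male Syrian Golden hamsters pre-fed chow plus 0.25% cholesterol for 2 weeks and kept on it. Dosed 100 mg/kg/day by oral gavage in 2% Tween 80/saline for 14 days. Serum total cholesterol and glycerol-blanked triglycerides read enzymatically; lipoproteins separated by FPLC with cholesterol measured in each fraction. % change versus vehicle controls; six per group, p < 0.05.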

[15] = tested on: Cricetinae gen. sp.; test: Effect of compound on triglycerides level in 1st group of cholesterol-fed male hamsters at 3 mg/kg/day after 14 days of treatment; conditions: Mesocricetus auratus
[16] = tested on: Cricetinae gen. sp.; test: Effect of compound on thyroxine levels in 3rd group of cholesterol-fed male hamsters at 30 mg/kg/day after 14 days of treatment; conditions: Mesocricetus auratus
[17] = tested on: Rattus norvegicus; test: Effect of compound on alanine aminotransferase (ALT) levels in 7th group of normal chow-fed male rats after a dose of 100 mg/kg/day; format: functional, organism-based; in short: as §5
[18] = tested on: Rattus norvegicus; test: Effect of compound on aspartate aminotransferase (AST) levels in 4th group of normal chow-fed male rats after a dose of 10 mg/kg/day; format: functional, organism-based; in short: as §5
[19] = Effect on serum lipids in 4th group of cholesterol-fed male hamsters at 100 mg/kg/day after 14 days of treatment was evaluated as ratio of total cholesterol levels to high-density lipoprotein cholesterol levels; format: functional
In short: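 Male Syrian Golden hamsters on chow plus 0.25% cholesterol, 2 weeks before and during dosing. Oral gavage for 14 days in 2% Tween 80/saline. Fasted 4 h before sacrifice. Serum total cholesterol measured enzymatically; HDL-C from cholesterol in FPLC lipoprotein fractions; TC/HDL-C ratio calculated. Six per group, mean ± SEM.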

[20] = tested on: Rattus norvegicus; test: Effect of compound on very low-density lipoprotein cholesterol levels in 3rd group of normal chow-fed male rats after a dose of 5 mg/kg/day; format: functional, organism-based; in short: as §4
[21] = tested on: Rattus norvegicus; test: Effect of compound on gain in body weight in 7th group of normal chow-fed male rats after a dose of 100 mg/kg/day; format: functional; in short: as §5
[22] = tested on: Rattus norvegicus; test: Effect of compound on gain in body weight in 5th group of normal chow-fed male rats after a dose of 20 mg/kg/day; format: functional; in short: as §5
[23] = tested on: Cricetinae gen. sp.; test: Effect of compound on aspartate aminotransferase (AST) levels in 2nd group of cholesterol-fed male hamsters at 10 mg/kg/day after 14 days of treatment; conditions: Mesocricetus auratus
[24] = tested on: Cricetinae gen. sp.; test: Effect of compound on total plasma cholesterol levels in 2nd group of cholesterol-fed male hamsters at 10 mg/kg/day after 14 days of treatment; conditions: Mesocricetus auratus
[25] = tested on: Rattus norvegicus; test: Effect of compound on alkaline phosphatase (ALKP) levels in 7th group of normal chow-fed male rats after a dose of 100 mg/kg/day; format: functional, organism-based; in short: as §5
[26] = tested on: Cricetinae gen. sp.; test: Effect of compound on low-density lipoprotein cholesterol levels in 1st group of cholesterol-fed male hamsters at 3 mg/kg/day after 14 days of treatment; conditions: Mesocricetus auratus
[27] = tested on: Rattus norvegicus; test: Effect of compound on serum high-density lipoprotein cholesterol concentration in chow-fed male rats at a dose of 5 mg/kg/day; format: functional, organism-based; in short: as §3

CCN1CC(=O)N(c2cc(Cl)ccc2C)C1=S
Relative liver weight [1]: 4.5% | Serum level [2]: 91 mg/dL | Liver weight [3]: 7.2 g | Serum level [4]: 79.2 mg/dL | Body weight [5]: 8.2 g | Relative liver weight [6]: 4.3% | Serum level [7]: 19 mg/dL | Level [8]: 385 U l-1 | Level [9]: 724 U l-1 | Level [10]: 815 U l-1 | Body weight [11]: 30.7 g | Change [12]: 132% | Level [13]: 216 U l-1 | Change [14]: -30.1% | Serum level [15]: 431 mg/dL | Serum level [16]: 4.73 µg/dL | Level [17]: 67 U l-1 | Level [18]: 182 U l-1 | Ratio [19]: 1.95 | Serum level [20]: 3.9 mg/dL | Body weight [21]: 22.5 g | Body weight [22]: 30.3 g | Level [23]: 345 U l-1 | Serum level [24]: 370 mg/dL | Level [25]: 382 U l-1 | Serum level [26]: 178 mg/dL | Serum level [27]: 52.4 mg/dL
